Data reported in ChEMBL document CHEMBL4725498, “Synthesis and Biological Evaluations of Electrophilic Steroids Inspired by the Taccalonolides” (ACS Med Chem Lett, 2020).
Activity calls are given as the source filed them. The calls are words filed in the database; no cut-off is given here.

Experiments:
[1] = test system: HeLa; test: Antiproliferative activity against human HeLa cells assessed as growth inhibition measured after 48 hrs by sulforhodamine B assay; format: functional
Method in brief: (§1)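 HeLa cells exposed to compound for 48 h, then growth measured by sulforhodamine B (SRB) staining. GI50 (50% growth inhibition), TGI (total growth inhibition) and LC50 (50% cytotoxicity) were read from concentration–response data. Values are average ± SEM, n = 3–5.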

[2] = test system: MDA-MB-231; test: Cytotoxicity against human MDA-MB-231 cells assessed as reduction in cell viability measured after 48 hrs by sulforhodamine B assay; format: functional
Method in brief: (§2)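 Breast lines were tested in a 48 h SRB assay: four molecularly diverse triple-negative lines plus nontumorigenic MCF 10A, with MCF 10A tested up to 50 μM. LC50 values came from concentration–response curves. Complete cytotoxicity was taken as the concentration giving full cell kill after 48 h incubation.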

[3] = test system: BT-549; test: Cytotoxicity against human BT-549 cells assessed as concentration required for complete reduction in cell viability incubated for 48 hrs by sulforhodamine B assay; format: functional; method in brief: as §2
[4] = test system: HCC1937; test: Cytotoxicity against human HCC1937 cells assessed as reduction in cell viability measured after 48 hrs by sulforhodamine B assay; format: functional; settings: read-out: LC50 (the source's name); method in brief: as §2
[5] = test system: BT-549; test: Cytotoxicity against human BT-549 cells assessed as reduction in cell viability measured after 48 hrs by sulforhodamine B assay; format: functional; settings: read-out: LC50 (the source's name); method in brief: as §2
[6] = molecular target: T1, Tubulin (Homo sapiens) (UniProt P68371+Q9H4B7+P0DPH7+P68366+Q13509+Q71U36+P04350+Q3ZCM7+P07437+P68363+Q9BQE3+Q6PEY2+Q13885+Q9BVA1+Q9BUF5); test: Induction of microtubule destabilization in human BT-549 cells assessed as loss of microtubule network at 100 nM incubated for 6 hrs by indirect immunofluorescence assay; format: cell-based
Method in brief: (§3)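 BT-549 cells were treated for 6 h with compound or DMSO vehicle. Microtubules were then visualised by immunofluorescence with a β-tubulin antibody, scoring microtubule loss or bundling.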

[7] = molecular target: T1, Tubulin (Homo sapiens); test: Induction of microtubule stabilization in human BT-549 cells assessed as bundling of microtubule network at 1 microM incubated for 6 hrs by indirect immunofluorescence assay; format: cell-based; method in brief: as §3
[8] = organism: Sus scrofa; test: Inhibition of porcine brain tubulin polymerization assessed as reduction in rate and extent of tubulin polymerization at 5 to 10 uM by turbidimetric assay; settings: dose microM 5-10
Method in brief: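 Purified porcine brain tubulin (20 μM) was incubated with a range of compound concentrations. Polymerization was monitored turbidimetrically after shift to 37 °C.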

[9] = test system: HeLa; test: Cytotoxicity against human HeLa cells assessed as reduction in cell viability measured after 48 hrs by sulforhodamine B assay; format: functional; settings: read-out: LC50 (the source's name); method in brief: as §1
[10] = organism: Sus scrofa; test: Inhibition of porcine brain tubulin polymerization assessed as reduction in rate and extent of tubulin polymerization at 20 uM by turbidimetric assay
Method in brief: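 Purified porcine brain tubulin (20 μM) was incubated with 20 μM compound or DMSO vehicle. Polymerization was monitored turbidimetrically after shift to 37 °C.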

[11] = test system: SK-OV-3; test: Antiproliferative activity against human SKOV3 cells assessed as reduction in cell growth at 0.01 to 10 uM incubated for 48 hrs by SRB assay; format: functional, cell-based; settings: dose microM 0.01-10, time 48.0 hrs
[12] = test system: SK-OV-3; test: Antiproliferative activity against human SKOV3-M6/6 cells assessed as reduction in cell growth at 0.01 to 10 uM incubated for 48 hrs by SRB assay; format: functional, cell-based; settings: dose microM 0.01-10, time 48.0 hrs
[13] = Selectivity ratio of antiproliferative activity against human SKOV3-M6/6 cells transfected with MDR1 to antiproliferative activity against human SKOV3 cells measured after 48 hrs by sulforhodamine B assay; format: functional
[14] = test system: MCF-10A; test: Cytotoxicity against human MCF10A cells assessed as reduction in cell viability measured after 48 hrs by sulforhodamine B assay; format: cell-based; method in brief: as §2
[15] = test system: ES2; test: Antiproliferative activity against human ES-2 cells assessed as reduction in cell growth at 0.01 to 10 uM incubated for 48 hrs by SRB assay; format: functional, cell-based; settings: dose microM 0.01-10, time 48.0 hrs
[16] = test system: HeLa; test: Antiproliferative activity against human HeLa cells assessed as reduction in cell viability incubated for 8 hrs by sulforhodamine B assay; format: functional; settings: read-out: LC50 (the source's name)
[17] = test system: HeLa; test: Inhibition of colony formation in human HeLa cells at 1.4 uM treated for 8 hrs followed by compound washout and measured after 11 days by crystal violet staining based assay; format: functional
Method in brief: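 HeLa cells were treated for 8 h with 1.4 μM compound or EtOH vehicle, then the drug was washed out. Colonies were scored 11 days after removal. Groups were compared with vehicle by 1-way ANOVA with Dunnett's post hoc test.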

[18] = test system: OVCAR-5; test: Antiproliferative activity against human OVCAR-5 cells assessed as reduction in cell growth at 0.01 to 10 uM incubated for 48 hrs by SRB assay; format: functional, cell-based; settings: dose microM 0.01-10, time 48.0 hrs
[19] = Selectivity index, ratio of LC50 for human HeLa cells to LC50 for human HCC1937 cells measured after 48 hrs by sulforhodamine B assay; format: functional
[20] = test system: HeLa; test: Antiproliferative activity against human HeLa cells assessed as reduction in cell growth incubated for 8 hrs by trypan blue exclusion assay; format: functional, cell-based
Method in brief: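 HeLa viability was followed during the first 8 h of treatment by trypan blue exclusion.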

[21] = test system: MDA-MB-453; test: Cytotoxicity against human MDA-MB-453 cells assessed as reduction in cell viability measured after 48 hrs by sulforhodamine B assay; format: functional; method in brief: as §2

In the case of `C[C@]12CC=CC[C@@H]1CC[C@@H]1[C@@H]2CC[C@]2(C)C(=O)C=C[C@@H]12`, the GI50 [1] is reported as 470 nM, the TGI [1] is reported as 720 nM and the CC50 ([2]; read-out: LC50 (the source's name)) is reported as 1920 nM. For the same molecule, the CC100 [3] was 1 µM, the CC50 [4] was 1390 nM and the CC50 [5] was 610 nM. The Activity [6] was “inactive”, the Activity [7] was “inactive” and the inhibition [8] was “Dose-dependent effect”. For the same molecule, the CC50 [9] was 1070 nM and the inhibition [10] was “Active”.

`C[C@]12C[C@H]3O[C@H]3C[C@@H]1CC[C@H]1[C@@H]3[C@@H]4O[C@@H]4C(=O)[C@@]3(C)CC[C@@H]12` gave a GI50 [1] of 520 nM, a TGI [1] of 740 nM and an LC50 (concentration killing 50% of cells) [2] of 2500 nM. The Activity [11] was “Active”, the Activity [12] was “Active” and the Ratio [13] was 5. The LC50 [14] was greater than 50000 nM, the Activity [15] was “Active” and the CC50 [16] was 1400 nM. It also gave a CC50 [4] of 470 nM, a CC50 [5] of 1070 nM and an inhibition at 1.4 µM [17] of 100%. For the same molecule, the Activity [18] was “Active”, the RatioLC50 [19] was 2 and the Activity [20] was “inactive”. The LC50 (concentration killing 50% of cells) [21] was 740 nM, the CC50 [9] was 1090 nM and the inhibition [10] was “inactive”.
